Laboratory results taken from ChEMBL document CHEMBL5512642, “Novel triterpenoid pyrones, phthalimides and phthalates are selectively cytotoxic in CCRF-CEM cancer cells - Synthesis, potency, and mitochondrial mechanism of action” (Eur J Med Chem, 2024).
Activity calls are given as the source filed them. No cut-off for these calls is given here.

How the values were obtained:
CCRF-CEM [1] = experiment: Induction of apoptosis in human CCRF-CEM cells assessed as viable cells at 5 time IC50 incubated for 24 hrs by Annexin V and propidium iodide staining based flow cytometry analysis (reference value: 98%); format: functional
U2OS = experiment: Cytotoxicity against human U2OS cells assessed as reduction in cell viability incubated for 72 hrs by MTS assay; format: functional, cell-based
CCRF-CEM [2] = experiment: Induction of apoptosis in human CCRF-CEM cells assessed as reduction in Bcl-2 expression at 5 time of IC50 incubated for 24 hrs by Western blot analysis; format: functional, cell-based
Procedure, shortened: (§1)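 Lysate 20 µg protein per lane on SDS-PAGE, transferred to nitrocellulose, blocked in 5% BSA/TBS-Tween. Probed overnight at 4 °C with anti-caspase-3, Bcl-2, Bcl-XL, β-actin, then HRP secondary 1 h. ECL chemiluminescence detection.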

CCRF-CEM [3] = experiment: Induction of mitochondrial membrane potential loss in human CCRF-CEM cells assessed as cells with depolarized mitochondria (P2 gate) by measuring green fluorescence intensity at 5 time IC50 incubated for 24 hrs by JC-1 staining based flow cytometry (reference value: 2.1%)
CCRF-CEM [4] = experiment: Antiproliferative activity against human CCRF-CEM cells assessed as inhibition of RNA synthesis at 5 time of IC50 by BrdU incorporation assay; format: functional, cell-based; details: in the assay text read “BrU incorporation assay” for “BrdU incorporation assay”
Procedure, shortened: (§2)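 Mitotic fraction scored with the pH3 Ser10 marker and DNA synthesis with BrdU incorporation. For transcription, cells received a short BrU pulse after the 24 h pre-incubation. Read by flow cytometry against untreated cells.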

[5] = Apparent permeability of the compound in MDCK-MDR1 cells at 10 uM incubated for 1 hr by RF-MS analysis; format: ADME, cell-based, Canis lupus familiaris; details: dog
Procedure, shortened: (§3)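 Caco-2 and MDCK-MDR1 monolayers; transport measured in both directions, apical→basolateral and basolateral→apical. Efflux ratio taken from the two directions; ER > 2 counted as active efflux. Compound recovery reported. Cell-based permeability runs done in duplicate.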

[6] = Metabolic stability in human liver microsomes assessed as compound remaining at measured at 15 mins in presence of NADPH by RF-MS analysis; format: ADME, Microsome; details: read-out: Stability
Procedure, shortened: (§4)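 Human liver microsomes with NADPH cofactor to assess phase I oxidation. Compound remaining sampled at 15, 30 and 60 min; intrinsic clearance derived and categorized. Run in triplicate.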

[7] = Efflux ratio of apparent permeability across basolateral to apical side over apical to basolateral side in MDCK-MDR1 cells; format: ADME, cell-based, Canis lupus familiaris; details: dog; procedure, shortened: as §3
CCRF-CEM [8] = experiment: Induction of apoptosis in human CCRF-CEM cells assessed as early apoptotic cells at 5 time IC50 incubated for 24 hrs by Annexin V and propidium iodide staining based flow cytometry analysis (reference value: 1.4%); format: functional
CCRF-CEM [9] = experiment: Induction of apoptosis in human CCRF-CEM cells assessed as reduction in Bcl-XL expression at 5 time of IC50 incubated for 24 hrs by Western blot analysis; format: functional, cell-based; procedure, shortened: as §1
CEM-DNR = experiment: Cytotoxicity against human CEM-DNR cells assessed as reduction in cell viability incubated for 72 hrs by MTS assay; format: functional, cell-based
[10] = Apparent permeability of the compound across apical to basolateral side in MDCK-MDR1 cells assessed as compound recovery at 10 uM incubated for 1 hr by RF-MS analysis; format: ADME, cell-based, Canis lupus familiaris; details: dog, read-out: Activity; procedure, shortened: as §3
CCRF-CEM [11] = experiment: Antiproliferative activity against human CCRF-CEM cells assessed as reduction cell population at 1 time of IC50 by BrdU incorporation assay; format: functional, cell-based; procedure, shortened: as §2
[12] = Plasma protein binding in human assessed as fraction bound at 10 uM by rapid equilibrium dialysis based RF-MS analysis; format: ADME, cell-free; details: read-out: PPB (converted)
Procedure, shortened: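 Human plasma protein binding measured by equilibrium dialysis and reported as percent fraction bound. Run in triplicate.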

[13] = Apparent permeability of the compound across apical to basolateral side in human Caco-2 cells assessed as compound recovery; format: ADME, cell-based; details: read-out: Activity; procedure, shortened: as §3
[14] = Stability in human plasma assessed as compound remaining measured 15 mins by RF-MS analysis; format: ADME, cell-free; details: read-out: Stability
Procedure, shortened: (§5)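 Compounds incubated in human plasma in vitro for up to 2 h. Percent remaining sampled at 15, 30, 60 and 120 min. Run in triplicate.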

CCRF-CEM [15] = experiment: Induction of apoptosis in human CCRF-CEM cells assessed as necrotic cells at 1 time IC50 incubated for 24 hrs by Annexin V and propidium iodide staining based flow cytometry analysis (reference value: 0.1%); format: functional
[16] = Metabolic stability in human liver microsomes assessed as compound remaining at measured at 30 mins in presence of NADPH by RF-MS analysis; format: ADME, Microsome; details: read-out: Stability; procedure, shortened: as §4
CCRF-CEM [17] = experiment: Induction of apoptosis in human CCRF-CEM cells assessed as necrotic cells at 5 time IC50 incubated for 24 hrs by Annexin V and propidium iodide staining based flow cytometry analysis (reference value: 0.; format: functional
[18] = Cytotoxicity against human BJ cells assessed as reduction in cell viability incubated for 72 hrs by MTS assay; format: toxicity, cell-based
CCRF-CEM [19] = experiment: Cytotoxicity against human CCRF-CEM cells assessed as reduction in cell viability incubated for 72 hrs by MTS assay; format: functional, cell-based
CCRF-CEM [20] = experiment: Induction of apoptosis in human CCRF-CEM cells assessed as viable cells at 1 time IC50 incubated for 24 hrs by Annexin V and propidium iodide staining based flow cytometry analysis (reference value: 98%); format: functional
[21] = Stability in human plasma assessed as compound remaining measured 60 mins by RF-MS analysis; format: ADME, cell-free; details: read-out: Stability; procedure, shortened: as §5
CCRF-CEM [22] = experiment: Induction of apoptosis in human CCRF-CEM cells assessed as late apoptotic cells at 5 time IC50 incubated for 24 hrs by Annexin V and propidium iodide staining based flow cytometry analysis (reference value: 0.5%); format: functional
[23] = Efflux ratio of apparent permeability across basolateral to apical side over apical to basolateral side in human Caco-2 cells; format: ADME, cell-based; procedure, shortened: as §3
CCRF-CEM [24] = experiment: Induction of mitochondrial membrane potential loss in human CCRF-CEM cells assessed as cells with depolarized mitochondria (P2 gate) by measuring green fluorescence intensity at 1 time IC50 incubated for 24 hrs by JC-1 staining based flow cytometry (reference value: 2.1%)
CCRF-CEM [25] = experiment: Induction of apoptosis in human CCRF-CEM cells assessed as early apoptotic cells at 1 time IC50 incubated for 24 hrs by Annexin V and propidium iodide staining based flow cytometry analysis (reference value: 1.4%); format: functional
[26] = Stability in human plasma assessed as compound remaining measured 30 mins by RF-MS analysis; format: ADME, cell-free; details: read-out: Stability; procedure, shortened: as §5
[27] = Cytotoxicity against human MRC5 cells assessed as reduction in cell viability incubated for 72 hrs by MTS assay; format: toxicity, cell-based
[28] = Stability in human plasma assessed as compound remaining measured 120 mins by RF-MS analysis; format: ADME, cell-free; details: read-out: Stability; procedure, shortened: as §5
CCRF-CEM [29] = experiment: Antimitotic activity against human CCRF-CEM cells assessed as decrease in cell division at 5 times of IC50; format: functional, cell-based; procedure, shortened: as §2
A549 = experiment: Cytotoxicity against human A549 cells assessed as reduction in cell viability incubated for 72 hrs by MTS assay; format: functional, cell-based; details: A549, 72 h
CCRF-CEM [30] = experiment: Induction of apoptosis in human CCRF-CEM cells assessed as late apoptotic cells at 1 time IC50 incubated for 24 hrs by Annexin V and propidium iodide staining based flow cytometry analysis (reference value: 0.5%); format: functional
[31] = Apparent permeability of the compound in human Caco-2 cells; format: ADME, cell-based; procedure, shortened: as §3
[32] = Metabolic stability in human liver microsomes assessed as compound remaining at measured at 60 mins in presence of NADPH by RF-MS analysis; format: ADME, Microsome; details: read-out: Stability; procedure, shortened: as §4
HCT 116 TP53(-/-) = experiment: Cytotoxicity against human HCT116-p53-null cells assessed as reduction in cell viability incubated for 72 hrs by MTS assay; format: functional, cell-based
[33] = Cytotoxicity against human K562-Tax cells assessed as reduction in cell viability incubated for 72 hrs by MTS assay; format: functional, cell-based
HCT-116 = experiment: Cytotoxicity against human HCT-116 cells assessed as reduction in cell viability incubated for 72 hrs by MTS assay; format: functional, cell-based; details: HCT-116, 72 h
K562 = experiment: Cytotoxicity against human K562 cells assessed as reduction in cell viability incubated for 72 hrs by MTS assay; format: functional, cell-based; details: K562, 72 h
CCRF-CEM [34] = experiment: Antiproliferative activity against human CCRF-CEM cells assessed as reduction BruD positive cell at 1 time of IC50 by BrdU incorporation assay; format: functional, cell-based; procedure, shortened: as §2
CCRF-CEM [35] = experiment: Antiproliferative activity against human CCRF-CEM cells assessed as reduction BruD positive cell at 5 time of IC50 by BrdU incorporation assay; format: functional, cell-based; procedure, shortened: as §2
CCRF-CEM [36] = experiment: Induction of apoptosis in human CCRF-CEM cells assessed as reduction in caspase-3 expression at 5 time of IC50 incubated for 24 hrs by Western blot analysis; format: functional, cell-based; procedure, shortened: as §1

Papp at 1 h, 10 µM [5] [nm/s] | remaining at 0.25 h [6] [%] | recovery at 1 h, 10 µM [10] [%] | fraction unbound at 10 µM [12] | recovery [13] [%] | remaining at 0.25 h [14] [%] | Structure (SMILES) | Activity (CCRF-CEM [1]) [%] | IC50 (U2OS) [µM] | Activity (CCRF-CEM [2]) | Activity (CCRF-CEM [3]) [%] | Activity (CCRF-CEM [4]) | Activity (CCRF-CEM [8]) [%] | Activity (CCRF-CEM [9]) | IC50 (CEM-DNR) [µM] | Activity (CCRF-CEM [11]) | Activity (CCRF-CEM [15]) [%] | Activity (CCRF-CEM [17]) [%] | IC50 at 72 h [18] [µM] | IC50 (CCRF-CEM [19]) [µM] | Activity (CCRF-CEM [20]) [%] | other results
0.5 | 92 | 86 | 0.403 | 84.2 | 99.2 | CC(C)[C@@H]1CC[C@]2(C(=O)O)CC[C@]3(C)[C@H](CC[C@@H]4[C@@]5(C)CC6=C(C7C(=O)N(c8ccccc8)C(=O)C7C=C6C(F)(F)F)C(C)(C)[C@@H]5CC[C@]43C)[C@@H]12 (stereo partly drawn) | 90.3 | 4.8 | Active | 6.7 | Active | 5.2 | Active | > 50 | Active | 0 | 0 | 25 | 4.5 | 92.4 | efflux ratio [7]: 71.8; remaining at 0.5 h [16]: 92%; remaining at 1 h [21]: 96.7%; Activity (CCRF-CEM [22]): 4.5%; efflux ratio [23]: 63.5; Activity (CCRF-CEM [24]): 2.2%; Activity (CCRF-CEM [25]): 4.7%; remaining at 0.5 h [26]: 102%; IC50 at 72 h [27]: 28 µM; remaining at 2 h [28]: 89%; Activity (CCRF-CEM [29]): inactive; IC50 (A549): 18 µM; Activity (CCRF-CEM [30]): 2.9%; Papp [31]: 0.9 nm/s; remaining at 1 h [32]: 56%; IC50 (HCT 116 TP53(-/-)): 28 µM; IC50 [33]: > 50 µM; IC50 (HCT-116): 29 µM; IC50 (K562): 30 µM
2.7 | 106 | 64.8 | 0.056 | 105 | 98.4 | CC(C)[C@@H]1CC[C@]2(C(=O)O)CC[C@]3(C)[C@H](CC[C@@H]4[C@@]5(C)Cc6c(C(F)(F)F)cc(=O)oc6C(C)(C)[C@@H]5CC[C@]43C)[C@@H]12 | 69.9 | 19 | Active | 28.6 | Active | 14.3 | Active | 4.9 | inactive | 0 | 0 | > 50 | 3.5 | 92.4 | Activity (CCRF-CEM [34]): inactive; remaining at 1 h [21]: 97.5%; Activity (CCRF-CEM [22]): 15.8%; Activity (CCRF-CEM [35]): Active; Activity (CCRF-CEM [24]): 4%; Activity (CCRF-CEM [25]): 4.8%; remaining at 0.5 h [26]: 97.7%; IC50 at 72 h [27]: 27 µM; remaining at 2 h [28]: 94.2%; Activity (CCRF-CEM [29]): Active; IC50 (A549): 11 µM; Activity (CCRF-CEM [30]): 2.8%; Activity (CCRF-CEM [36]): Active; Papp [31]: 1.5 nm/s; remaining at 1 h [32]: 82%; IC50 (HCT 116 TP53(-/-)): 18 µM; IC50 [33]: 17 µM; IC50 (HCT-116): 10 µM; IC50 (K562): 23 µM
